Screening data deposited in PubChem by several laboratories.
STAT3 blocker: inhibitors of IL-6 induced STAT3 signaling; U3A cells, IL-6 STAT3-luciferase reporter, luminescence; host cell line lacks STAT1; inhibition, % at 5.5 µM; 0.89% of 190,000 active; AID 862;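 active means inhibition above the mean inhibition across all screened compounds plus 3 SD, cut at about 44% in these data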
STAT1 act: STAT1 signaling activation. activation (% of control), % at 5.5 µM. 2.6% of 200,000 active. NIH 3T3 STAT1-luciferase reporter, IFN-gamma, luminescence; 100% = IFN-gamma alone, no compound;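 active means activation above the screen-wide mean activation plus 3 SD, cut at about 130% in these data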
STAT1 blocker: inhibitors of IFN-gamma induced STAT1 signaling | NIH 3T3 STAT1-luciferase reporter, luminescence | inhibition, % at 5.5 µM | 0.35% of 200,000 active;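 active means inhibition above a set limit, the mean inhibition across all tested compounds plus 3 SD, cut at about 34% in these data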
NF-kB neuron act: compounds increasing NF-kB expression in human neuronal cells. NF-kB reporter expression; stronger effect = higher value. fold change at 12.5 µM. 1.6% of 190,000 active. AID 1239; in the data active means fold change above about 3.3
STAT3 act: increases IL-6 driven STAT3 reporter signal; U3A cells, IL-6 STAT3-luciferase reporter, luminescence; 100% = signal with IL-6 EC80 alone; 0.91% of 190,000 active; activation (% of control), % at 5.6 µM; AID 871;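 active means activation above the screen-wide mean of compound activation plus 3 SD, cut at about 130% in these data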
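Material: STAT3-luciferase reporter U3A cells. Controls: IL-6-treated wells, 100% activation. Read-out: % activation versus median of IL-6-stimulated wells. Probe or stimulus: IL-6 stimulus at 33 ng/mL final. Timing: compound 1 h, then IL-6 6 h at 37 °C. Signal: reporter luminescence signal.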
APP 5'UTR act: APP 5'UTR luciferase reporter activation. SH-SY5Y APP 5'UTR luciferase reporter, luminescence; zero percent = DMSO vehicle wells. activation, % at 2 µM. 1% of 190,000 active. AID 1276;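 active means activation above a set limit, based on mean plus 3 SD of controls, cut at about 140% in these data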
Large screens that a line does not name were inactive. Most compounds without a hit are left out; they make up all but 4.9% or so of the library.

COCCNC(=O)/C(C#N)=C/c1cc(C)n(-c2ccc(C)cc2)c1C	STAT1 act 145, NF-kB neuron act 6.2, APP 5'UTR act 154
CCOc1ccc(/C=N/n2c(SC)nnc(C(C)(C)C)c2=O)cc1	none
Cn1c(Sc2ccccc2Cl)c(C=O)c2ccccc21	none
CC(C)CCn1cnc2c(cnn2-c2ccc(F)cc2)c1=O	STAT1 act 130.1
Cc1ccc(C(=O)Nc2cnc3ccccn3c2=O)cc1	STAT1 act 131.8
COc1cc(C2Nc3ccccc3C(=O)N2c2ccc3c(c2)OCCO3)ccc1OCC(C)C (configuration not stated)	STAT1 act 132
CCn1c([N+](=O)[O-])nc2c1c(=O)[nH]c(=O)n2C	NF-kB neuron act 4.8
C=CCN(CC=C)C(=O)CCc1nnc(CCc2c[nH]c3ccccc23)o1	none
Cc1csc(SCC(=O)NCCc2ccc(Cl)cc2Cl)n1	none
O=c1/c(=C\c2ccc(F)cc2)sc2n1CCCN=2	STAT1 act 149, APP 5'UTR act 170
O=C(c1ccc([N+](=O)[O-])o1)N1CCOCC1	none
CC/C(=N\NC(=O)c1c[nH]c2ccccc12)c1cccs1	STAT1 act 135.9
CC(C)C(=O)NCc1cc(-c2ccccc2)no1	none
O=C(Nc1ccc(N2CCCCC2)cc1)C(Cl)c1ccccc1 (configuration not stated)	none
CCOC(=O)Cc1ccc2sc(-c3ccccc3)nc2c1	STAT1 act 138.7, NF-kB neuron act 9.44, APP 5'UTR act 177.5
C=CCNc1nc(Cl)nc(Nc2ccc(OCC)cc2)n1	none
CCCOc1ccc(-c2cn3ccccc3n2)cc1[N+](=O)[O-]	NF-kB neuron act 4.1, APP 5'UTR act 142
Cc1ccc(CN=c2c([N+](=O)[O-])nn(-c3ccc4c(c3)OCCO4)n2O)cc1	STAT1 act 135.4
O=C(N/N=C\c1cn(-c2ccccc2)nc1-c1ccccc1)c1ccc2c(c1)OCO2	none
Cc1ccc(-c2nnc(-c3ccc(Br)cc3)o2)o1	NF-kB neuron act 3.8
COC(=O)c1c(C)[nH]c(C(=O)/C=C/c2ccccc2)c1C	STAT1 act 140
CCOC(=O)c1nc(NCCc2ccccc2)sc1C	STAT1 act 132.1
COc1cc(OC)cc(C(=O)NCC(=O)OCc2nc3ccccc3s2)c1	STAT1 act 145.4, APP 5'UTR act 139.5
O=C(NNS(=O)(=O)c1ccccc1F)c1sccc1-n1cccc1	none
CC(=O)c1c(C)[nH]c(C(=O)Nc2cc(C)cc(C)c2)c1C	none
COC(=O)c1c(-c2ccc(F)cc2)csc1NC(=O)c1ccco1	STAT1 act 146
CCCc1nc(Nc2nc3ccccc3o2)nc(C)c1C(=O)OCC	STAT1 act 144
CCN(CC)S(=O)(=O)c1cc(C(=O)Nc2ccc(Cl)cn2)ccc1C	STAT1 act 135, APP 5'UTR act 183
Clc1ccc(C2=NNC(=NCc3ccccc3)SC2)cc1	none
Cc1ccc(OCCOc2ccc(Br)cc2)c([N+](=O)[O-])n1	STAT1 act 134.6
O=C(/C=C/Nc1ccc([N+](=O)[O-])cc1Br)c1cccc2ccccc12	APP 5'UTR act 149.4
CC1CN(C(=O)COC(=O)c2ccc(N(C)C)cc2)CC(C)O1 (configuration not stated)	none
Fc1cccc2sc(N3CCCC3)nc12	none
Fc1ccc(-c2csc(-c3ccccn3)n2)cc1F	STAT1 act 140
Cc1csc(NC(=O)c2ccc(S(C)(=O)=O)cc2)n1	STAT1 act 130
Oc1c(CN2CCOCC2)cc(COCc2ccccc2)c2cccnc12	NF-kB neuron act 4.2
O=C(Nc1ccc(Cl)cc1)C(c1ccccc1)N(CCO)CCO (configuration not stated)	NF-kB neuron act 4.3
Clc1ccc(CSc2ccc(-c3ccco3)nn2)cc1	none
CCNC(=O)c1ccc2c(c1)C1C3CCC(C3)C1C(c1ccccc1)N2 (configuration not stated)	none
COc1ccc(Cl)cc1-c1nc(-c2ccc(NC(=O)c3cccs3)cc2)no1	STAT1 act 129
Cc1nn(-c2ccccc2)c(C)c1/C=C/C(=O)OCC(=O)Nc1ncc(C(F)(F)F)cc1Cl	none
